From ChEMBL document CHEMBL4396951, “Optimization and anti-inflammatory evaluation of methyl gallate derivatives as a myeloid differentiation protein 2 inhibitor” (Bioorg Med Chem, 2019)
Active and inactive are the calls of the source. The rule behind the calls is not given here.

Key:
Peritoneal macrophage [1] = assay: Antiinflammatory activity in C57BL/6 mouse primary peritoneal macrophages assessed as inhibition of LPS-induced IL-6 production at 10 uM preincubated for 30 mins followed by LPS stimulation and measured after 24 hrs by sandwich ELISA; type: functional, cell-based
In short: (§1)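 Thioglycollate-elicited mouse peritoneal macrophages in RPMI-1640/10% FBS. Compound pretreatment for 30 min (10 μM for single-point screening, graded concentrations for dose-response), then 0.5 μg/mL LPS for 24 h. TNF-α and IL-6 in culture medium measured by sandwich ELISA and normalized to total protein in cell lysates; n = 3.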

Peritoneal macrophage [2] = assay: Antiinflammatory activity in C57BL/6 mouse primary peritoneal macrophages assessed as inhibition of LPS-induced TNFalpha production at 10 uM preincubated for 30 mins followed by LPS stimulation and measured after 24 hrs by sandwich ELISA; type: functional, cell-based; in short: as §1
Peritoneal macrophage [3] = assay: Antiinflammatory activity in C57BL/6 mouse primary peritoneal macrophages assessed as inhibition of LPS-induced IL-6 production at 10 uM preincubated for 30 mins followed by LPS stimulation and measured after 24 hrs by sandwich ELISA relative to control; type: functional; settings: C57BL/6, Peritoneal macrophage; in short: as §1
Peritoneal macrophage [4] = assay: Antiinflammatory activity in C57BL/6 mouse primary peritoneal macrophages assessed as inhibition of LPS-induced TNFalpha production at 10 uM preincubated for 30 mins followed by LPS stimulation and measured after 24 hrs by sandwich ELISA relative to control; type: functional; settings: C57BL/6, Peritoneal macrophage; in short: as §1
Peritoneal macrophage [5] = assay: Antiinflammatory activity in C57BL/6 mouse primary peritoneal macrophages assessed as inhibition of LPS-induced IL-6 production preincubated for 30 mins followed by LPS stimulation and measured after 24 hrs by sandwich ELISA; type: functional, cell-based; in short: as §1
Peritoneal macrophage [6] = assay: Antiinflammatory activity in C57BL/6 mouse primary peritoneal macrophages assessed as inhibition of LPS-induced TNFalpha production preincubated for 30 mins followed by LPS stimulation and measured after 24 hrs by sandwich ELISA; type: functional, cell-based; in short: as §1
[7] = Stability of compound in pH 7.4 phosphate buffer at 20 uM measured up to 25 mins by UV-VIS spectroscopy; type: physicochemical; settings: pH 7.4, 25 min

Compound | inhibition (Peritoneal macrophage [1]) | inhibition (Peritoneal macrophage [2]) | other results
CCN(CC)c1ccc(C(=O)Nc2ccc3c(c2)CCC3)cc1 | Active | Active | –
CN(C)c1ccccc1C(=O)Nc1ccc2c(c1)CCC2 | Active | Active | inhibition at 10 µM (Peritoneal macrophage [3]): > 50%; inhibition at 10 µM (Peritoneal macrophage [4]): > 50%; inhibition (Peritoneal macrophage [5]): Dose-dependent effect; inhibition (Peritoneal macrophage [6]): Dose-dependent effect; Stability [7]: Stable
Cc1ccc(C(=O)Nc2ccc3c(c2)CCC3)s1 | Active | Active | –
O=C(Nc1ccc2c(c1)CCC2)c1cccc(N2CCCC2)c1 | Active | Active | –
CC(=O)Nc1ccc(C(=O)Nc2ccc3c(c2)CCC3)cc1 | Active | Active | –
O=C(Nc1ccc(F)cc1)c1cc(O)c(O)c(O)c1 | Active | Active | –
O=C(/C=C/c1ccccc1C(F)(F)F)Nc1ccc2c(c1)CCC2 | Active | Active | –
O=C(Nc1ccccc1)c1cc(O)c(O)c(O)c1 | Active | Active | –
O=C(/C=C/c1cccc(OC(F)(F)F)c1)Nc1ccc2c(c1)CCC2 | Active | Active | –
O=C(Nc1ccc2c(c1)CCC2)c1cccc(N2CCOCC2)c1 | Active | Active | –
O=C(Cc1cccc2ccccc12)Nc1ccc2c(c1)CCC2 | Active | Active | inhibition at 10 µM (Peritoneal macrophage [3]): > 50%; inhibition at 10 µM (Peritoneal macrophage [4]): > 50%; inhibition (Peritoneal macrophage [5]): Dose-dependent effect; inhibition (Peritoneal macrophage [6]): Dose-dependent effect; Stability [7]: Stable
COc1ccc2cc(C(=O)Nc3ccc4c(c3)CCC4)[nH]c2c1 | Active | Active | inhibition at 10 µM (Peritoneal macrophage [3]): > 50%; inhibition at 10 µM (Peritoneal macrophage [4]): > 50%; inhibition (Peritoneal macrophage [5]): Dose-dependent effect; inhibition (Peritoneal macrophage [6]): Dose-dependent effect; Stability [7]: Stable
O=C(Nc1ccc(N2CCOCC2)cc1)c1cc(O)c(O)c(O)c1 | Active | Active | –
O=C(CCCc1c[nH]c2ccccc12)Nc1ccc2c(c1)CCC2 | Active | Active | –
COc1cc(/C=C/C(=O)Nc2ccc3c(c2)CCC3)cc(OC)c1OC | Active | Active | –
O=C(Nc1ccc2cc[nH]c2c1)c1cc(O)c(O)c(O)c1 | Active | Active | –
O=C(Nc1ccc2c(c1)CCC2)c1cc2ccccc2[nH]1 | Active | Active | –
COc1ccc(/C=C/C(=O)Nc2ccc3c(c2)CCC3)cc1O | Active | Active | –
COc1cc(/C=C/C(=O)Nc2ccc3c(c2)CCC3)cc(OC)c1O | Active | Active | –

Compound | inhibition (Peritoneal macrophage [1]) | inhibition (Peritoneal macrophage [2]) | other results
Cc1ncsc1C(=O)Nc1ccc2c(c1)CCC2 | Active | Active | –
CN(C)c1cccc(C(=O)Nc2ccc3c(c2)CCC3)c1 | Active | Active | –
O=C(Cc1ccc([N+](=O)[O-])cc1[N+](=O)[O-])Nc1ccc2c(c1)CCC2 | Active | Active | –
COc1cc(NC(=O)c2cc(O)c(O)c(O)c2)cc(OC)c1 | Active | Active | –
CCOc1ccc(NC(=O)c2cc(O)c(O)c(O)c2)cc1 | Active | Active | –
COc1ccc(/C=C/C(=O)Nc2ccc3c(c2)CCC3)cc1OC | Active | Active | –
COc1ccccc1CNC(=O)c1cc(O)c(O)c(O)c1 | Active | Active | –
COc1cc(CC(=O)Nc2ccc3c(c2)CCC3)cc(OC)c1 | Active | Active | –
O=C(Nc1ccc2c(c1)CCC2)c1c(Cl)cccc1Cl | Active | Active | –
CC(=O)N1CCc2cc(NC(=O)c3cc(O)c(O)c(O)c3)ccc21 | Active | Active | –
COc1ccc(NC(=O)c2cc(O)c(O)c(O)c2)cc1 | Active | Active | –
COc1ccc(CNC(=O)c2cc(O)c(O)c(O)c2)cc1OC | Active | Active | –
O=C(NCc1ccccc1)c1cc(O)c(O)c(O)c1 | Active | Active | –
COc1ccc(OC)c(/C=C/C(=O)Nc2ccc3c(c2)CCC3)c1 | Active | Active | –
O=C(Nc1ccc2c(c1)CCC2)c1ccc(Cl)c([N+](=O)[O-])c1 | Active | Active | –
CN1CCN(Cc2ccc(NC(=O)c3cc(O)c(O)c(O)c3)cc2)CC1 | Active | Active | –
CN1CCN(c2ccc(NC(=O)c3cc(O)c(O)c(O)c3)cc2)CC1 | Active | Active | –
O=C(Nc1ccc2c(c1)CCC2)c1ccccc1C(F)(F)F | Active | Active | –
O=C(Nc1ccc2c(c1)CCC2)c1cc(Cl)nc(Cl)c1 | Active | Active | –
